Assay [1] deals with MDM2. The assay can be described thus: FRET microscopy, peptide-GFP and MDM2-mCherry. It is filed as binding. The settings on record: HEK293T cells, confocal FRET microscopy, 48 h after transfection. The essentials:
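HEK293T cells were seeded at 5 × 10^4 per well on poly-L-lysine-coated glass coverslips and kept at 37°C in 5% CO2. They were co-transfected with GFP-fused peptide and mCherry-fused target, then fixed with 4% paraformaldehyde 48 h later, washed in PBS and imaged by confocal FRET microscopy at room temperature. Laser power and PMT gain were held constant. […] excitation was used with FRET detection at […]. Net FRET was obtained by subtracting GFP bleed-through and mCherry direct emission. Controls expressed GFP and/or mCherry alone.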

Assay [2] has as its system MDM2. Description: shRNA-induced cell viability rescue, MDM2 knockdown. It is filed as cell-based. Particulars: shRNA cells transfected with peptide; triplicate.
Assay [3] concerns RWP1 cells. Description: Downstream effects of peptide expression, Western blot, RWP1. It is filed as cell-based, human.
In another assay the test system is Panc 02.03 cells. Description: Downstream effects of peptide expression, Western blot, Panc 02.03. The class given is cell-based.
In another assay the test system is Mia Paca-2 cells. Description: Downstream effects of peptide expression, Western blot, Mia Paca-2. The class given is cell-based.
A short description of assay [4]: Downstream effect of peptide, gels of Fig. 4 and Supplementary Fig. 7. The settings on record: triplicate; cell line not stated. It is filed as cell-based.
The test system of another assay is HEK293T cells. The assay can be described thus: Downstream effects of peptide expression, Western blot, HEK293T. The class given is cell-based, human.
Assay [5] relates to AKT (S473) phosphorylation in RWP1 cells. The assay can be described thus: Serum-induced AKT. The class given is cell-based, human. The settings on record: RWP1 starved 24 hours, 10% FBS for 20 minutes; Western blot. The essentials:
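Peptide expressed or not in RWP1 cells, which were starved 24 h and then given 10% FBS for 20 min. Lysate proteins run on 10% Bis-Tris SDS-PAGE and transferred to PVDF. Blots probed with anti-AKT (1:1000) or anti-phospho-AKT S473 (1:1000), then HRP secondary (1:2500), with ECL detection. Paired with HEK293T cells treated the same way.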

The test system of assay [6] is RWP1 cells. Description: Cell viability with synthetic lipidated peptides, RWP1. It is filed as cell-based, human. The settings on record: duplicate.
For another assay, the system named is SFN. The assay can be described thus: shRNA-induced cell viability rescue, SFN knockdown. Particulars: shRNA cells transfected with peptide; triplicate. The class given is cell-based.
The next assay relates to cell cycle. Description: FACS analysis of cell cycle. The class given is cell-based. Particulars: triplicate.
Another assay relates to GCHFR. The assay can be described thus: shRNA-induced cell viability rescue, GCHFR knockdown. It is filed as cell-based. The settings on record: shRNA cells transfected with peptide; triplicate.

On to ETFSDLW, for which, in the assay with MDM2 [1], the “FRET signal with MDM2” value is given as “Positive FRET signals”. Further, in the assay on MDM2 [2], the “rescue of peptide phenotype by knockdown of MDM2” value was “showed rescue of the peptide phenotype”. The p21 level result with RWP1 cells [3], in the assay with Panc 02.03 cells and with Mia Paca-2 cells was “increase in p21 levels” each time. For the same substance, the p53 level entry in the assay with RWP1 cells [3], in the assay with Panc 02.03 cells and in the assay with Mia Paca-2 cells was “decrease in degradation of p53” each time. In assay [4], the P53 level result was “increasing P53 levels”.

With KFFCTIL, the p21 level entry with RWP1 cells [3] and in the assay with Panc 02.03 cells was “increased the expression of p21” throughout. Also, the “phospho-AKT (S473) level” value in the assay on RWP1 cells [3] is “decrease of the level of phospho-AKT (S473)”; in the assay with Panc 02.03 cells, “decrease of the level of phospho-AKT (S473)”; with HEK293T cells, “did not affect the level of phospho-AKT”. Besides, the “serum-induced AKT phosphorylation” value in [5] is “inhibited the increase in AKT phosphorylation”.

With PSSLAYSLKKH, the p21 level result in the assay on RWP1 cells [3] was “accumulation of p53 and p21”; in the assay with Panc 02.03 cells, “accumulation of p53 and p21”; in the assay on Mia Paca-2 cells, “accumulation of p53 and p21”; in the assay on HEK293T cells it was “did not affect the level of p53 and p21”. The p53 level entry in the assay on RWP1 cells [3] is “accumulation of p53 and p21”; in the assay with Panc 02.03 cells it was “accumulation of p53 and p21”; in the assay on Mia Paca-2 cells, “accumulation of p53 and p21”; with HEK293T cells, “did not affect the level of p53 and p21”.

Turning to Pal-NPFREKKFFCTIL-NH2 [GNG4-1], in the assay on RWP1 cells [6], the “effect on cell viability (in words)” value was “strong dosage dependent effects on cell viability”.

Regarding Pal-PSSLAYSLKKH-OH [INCENP-1], the “effect on cell viability (in words)” value with RWP1 cells [6] was “strong dosage dependent effects on cell viability”.

Pal-RTLSQLYCSYGPLT-OH [MUS81-1]: the “effect on cell viability (in words)” value in the assay with RWP1 cells [6] is listed as “strong dosage dependent effects on cell viability”.

As to RTLSQLYCSYGPLT, the p21 level result with RWP1 cells [3] is “increases the expression of p53 and p21”; in the assay with Panc 02.03 cells, “increases the expression of p53 and p21”. Also, the p53 level result with RWP1 cells [3] is “increases the expression of p53 and p21”; with Panc 02.03 cells it was “increases the expression of p53 and p21”.

On to TEGPDSD, for which the “rescue of peptide phenotype by knockdown of SFN” value with SFN is “showed rescue of the peptide phenotype”. For the same substance, in the assay on RWP1 cells [3], the cdc2 expression entry was “reduced expression of both cyclin B1 and cdc2”; the “cyclin A2 expression” value is “increase of cyclin A2 expression”; the “cyclin B1 expression” value was “reduced expression of both cyclin B1 and cdc2”. Further, the “cyclin A2 expression” value in the assay on Panc 02.03 cells is listed as “increase of cyclin A2 expression”. In the assay on Mia Paca-2 cells, the cdc2 expression entry was “reduced expression of both cyclin B1 and cdc2”; the “cyclin A2 expression” value was “increase of cyclin A2 expression”; the “cyclin B1 expression” value was “reduced expression of both cyclin B1 and cdc2”. Also, in [4], the cdc2 level result was “decrease in cyclin B1 and cdc2 levels”; the “cyclin A level” value is on record as “increase in cyclin A”; the “cyclin B1 level” value was “decrease in cyclin B1 and cdc2 levels”. For the same substance, the “effect on cell cycle” value in the assay on cell cycle (FACS, DAPI, 24, 72 and 120 hours, cell line not stated) is given as “cell cycle arrest in G2”. For the same substance, the “percentage of GFP positive cells vs GFP alone” value with cell cycle (different time points) is reported as “similar”.

For the substance VWCLHKE, in the assay with GCHFR, the “rescue of peptide phenotype by knockdown of GCHFR” value was “showed rescue of the peptide phenotype”.

Values taken from PMC5756068 (Nature chemical biology, 2016).
